# In ChEMBL document CHEMBL1156597, “Structure-activity relationship of kahalalide F synthetic analogues” (J Med Chem, 2008):
# Tests used:
# [1] = Cytotoxicity against human IGROV-ET cells after 48 hrs by SRB assay; type: functional; settings: for CC50: read-out: LC50 (the source's name)
# Outline: (§1)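 Cells grown in RPMI 1640 with 10% FBS and penicillin/streptomycin at 37 °C and 5% CO₂, trypsinized, then seeded at 5 × 10³/well. After 18 h drug-free attachment, samples in DMSO/EtOH/PBS (0.5:0.5:99) were added for 48 h continuous exposure. Cells were fixed with cold TCA (1 h, 4 °C) and stained with SRB (10 min). Tris-solubilized stain read at 490 nm. Triplicate wells, mean ± SD; GI₅₀ derived.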
# LoVo = experiment: Cytotoxicity against human LoVo cells after 48 hrs by SRB assay; type: functional; settings: for CC50: read-out: LC50 (the source's name)
# SK-MEL-28 = experiment: Cytotoxicity against human SK-MEL-28 cells after 48 hrs by SRB assay; type: functional, cell-based; settings: Homo sapiens, SK-MEL-28, 48 h; for CC50: read-out: LC50 (the source's name); for GI50: read-out: GI50; outline: as §1
# DU-145 = experiment: Cytotoxicity against human DU145 cells after 48 hrs by SRB assay; type: functional, cell-based; settings: Homo sapiens, DU-145, 48 h; for GI50: read-out: GI50; for CC50: read-out: LC50 (the source's name); outline: as §1
# HT-29 = experiment: Cytotoxicity against human HT29 cells after 48 hrs by SRB assay; type: functional, cell-based; settings: Homo sapiens, HT-29, 48 h; for CC50: read-out: LC50 (the source's name); outline: as §1
# K562 = experiment: Cytotoxicity against human K562 cells after 48 hrs by SRB assay; type: functional; settings: K562, 48 h; for CC50: read-out: LC50 (the source's name); outline: as §1
# SK-BR-3 = experiment: Cytotoxicity against human SKBR3 cells after 48 hrs by SRB assay; type: functional; settings: SK-BR-3, 48 h; for GI50: read-out: GI50; for CC50: read-out: LC50 (the source's name); outline: as §1
# HeLa = experiment: Cytotoxicity against human HeLa cells after 48 hrs by SRB assay; type: functional; settings: for CC50: read-out: LC50 (the source's name); outline: as §1
# [2] = Cytotoxicity against human HeLa-APL cells after 48 hrs by SRB assay; type: functional; outline: as §1
# LNCaP = experiment: Cytotoxicity against human LNcaP cells after 48 hrs by SRB assay; type: functional; settings: for CC50: read-out: LC50 (the source's name); outline: as §1
# PANC-1 = experiment: Cytotoxicity against human PANC1 cells after 48 hrs by SRB assay; type: functional; settings: PANC-1, 48 h; for CC50: read-out: LC50 (the source's name); outline: as §1
# A549 = experiment: Cytotoxicity against human A549 cells after 48 hrs by SRB assay; type: functional, cell-based; settings: Homo sapiens, A549, 48 h; for GI50: read-out: GI50; outline: as §1
# [3] = Cytotoxicity against human IGROV cells after 48 hrs by SRB assay; type: functional; settings: for CC50: read-out: LC50 (the source's name); outline: as §1
structure (smiles),measurement,setting,value
C/C=C1\NC(=O)[C@H](Cc2ccccc2)NC(=O)[C@@H](C(C)C)NC(=O)[C@@H]([C@H](C)CC)NC(=O)[C@H](NC(=O)[C@H](NC(=O)[C@H](CCCN)NC(=O)[C@H]2CCCN2C(=O)[C@H](NC(=O)[C@H](NC(=O)[C@@H](NC(=O)[C@H](NC(=O)CCCC(C)C)C(C)C)[C@@H](C)O)C(C)C)C(C)C)[C@H](C)CC)[C@H](C)OC(=O)[C@H](C(C)C)NC1=O,CC50,[1],0.702 µM
same,GI50,LoVo,3.31 µM
same,TGI,LoVo,3.21 µM
same,CC50,LoVo,3.11 µM
same,CC50,SK-MEL-28,1.44 µM
same,TGI,DU-145,3.8 µM
same,GI50,DU-145,3.13 µM
same,CC50,DU-145,1.65 µM
same,GI50,HT-29,4.84 µM
same,TGI,HT-29,3.93 µM
same,CC50,HT-29,0.886 µM
same,GI50,K562,4.29 µM
same,TGI,K562,4.83 µM
same,CC50,K562,2.43 µM
same,TGI,SK-BR-3,3.23 µM
same,GI50,SK-BR-3,3.69 µM
same,CC50,SK-BR-3,2.31 µM
same,CC50,HeLa,1.04 µM
same,GI50,[2],3.4 µM
same,LC50 (concentration giving 50% net cell kill),[2],1.32 µM
same,TGI,[2],3.04 µM
same,GI50,LNCaP,2.44 µM
same,TGI,LNCaP,3.23 µM
same,CC50,LNCaP,1.54 µM
same,GI50,PANC-1,4.43 µM
same,TGI,PANC-1,4.92 µM
same,CC50,PANC-1,2.53 µM
same,LC50,A549,1.91 µM
same,TGI,A549,4.23 µM
same,GI50,A549,5.09 µM
same,CC50,[3],0.631 µM
C/C=C1\NC(=O)[C@H](Cc2ccccc2)NC(=O)[C@@H](C(C)C)NC(=O)[C@@H]([C@H](C)CC)NC(=O)[C@H](NC(=O)[C@H](NC(=O)[C@H](CCCN)NC(=O)[C@H]2CCCN2C(=O)[C@H](NC(=O)[C@@H](NC(=O)[C@@H](NC(=O)[C@H](NC(=O)c2ccccc2)C(C)C)[C@@H](C)O)C(C)C)C(C)C)[C@H](C)CC)[C@H](C)OC(=O)[C@H](C(C)C)NC1=O,GI50,[1],0.521 µM
same,GI50,[1]; read-out: GI50,0.627 µM
same,CC50,[1],0.436 µM
same,GI50,LoVo,0.353 µM
same,TGI,LoVo,0.423 µM
same,CC50,LoVo,0.573 µM
same,TGI,SK-MEL-28,1.01 µM
same,GI50,SK-MEL-28,1.12 µM
same,CC50,SK-MEL-28,0.901 µM
same,TGI,DU-145,1.12 µM
same,GI50,DU-145,1.21 µM
same,CC50,DU-145,1.04 µM
same,CC50,HT-29,0.508 µM
same,GI50,K562,0.431 µM
same,TGI,K562,1.51 µM
same,CC50,K562,2.45 µM
same,TGI,SK-BR-3,1.36 µM
same,GI50,SK-BR-3,0.874 µM
same,CC50,SK-BR-3,1.39 µM
same,GI50,HeLa,1.21 µM
same,TGI,HeLa,0.945 µM
same,CC50,HeLa,0.732 µM
same,GI50,[2],1.04 µM
same,LC50 (concentration giving 50% net cell kill),[2],0.834 µM
same,TGI,[2],0.934 µM
same,GI50,LNCaP,1.19 µM
same,TGI,LNCaP,1.37 µM
same,CC50,LNCaP,1.54 µM
same,GI50,PANC-1,5.38 µM
same,TGI,PANC-1,4.94 µM
same,CC50,PANC-1,2.54 µM
same,LC50,A549,1.12 µM
same,TGI,A549,1.22 µM
same,GI50,A549,1.32 µM
same,GI50,[3],0.565 µM
same,GI50,[3]; read-out: GI50,0.997 µM
same,CC50,[3],3.91 µM
C/C=C1\NC(=O)[C@H](Cc2ccccc2)NC(=O)[C@@H](C(C)C)NC(=O)[C@@H]([C@H](C)CC)NC(=O)[C@H](NC(=O)[C@H](NC(=O)[C@H](CCCN)NC(=O)[C@H]2CCCN2C(=O)[C@H](NC(=O)[C@@H](NC(=O)[C@@H](NC(=O)[C@H](NC(=O)CCCNC(=N)N)C(C)C)[C@@H](C)O)C(C)C)C(C)C)[C@H](C)CC)[C@H](C)OC(=O)[C@H](C(C)C)NC1=O,CC50,[1],0.695 µM
same,CC50,LoVo,4.74 µM
same,CC50,SK-MEL-28,1.43 µM
same,CC50,DU-145,1.63 µM
same,CC50,HT-29,0.877 µM
same,CC50,K562,2.41 µM
same,CC50,SK-BR-3,2.75 µM
same,CC50,HeLa,1.03 µM
same,LC50 (concentration giving 50% net cell kill),[2],1.31 µM
same,GI50,LNCaP,3.93 µM
same,TGI,LNCaP,3.2 µM
same,CC50,LNCaP,1.52 µM
same,CC50,PANC-1,2.51 µM
same,LC50,A549,1.89 µM
same,CC50,[3],0.624 µM
C/C=C1\NC(=O)[C@H](Cc2ccccc2)NC(=O)[C@@H](C(C)C)NC(=O)[C@@H]([C@H](C)CC)NC(=O)[C@H](NC(=O)[C@H](NC(=O)[C@H](CCCN)NC(=O)[C@H]2CCCN2C(=O)[C@H](NC(=O)[C@@H](NC(=O)[C@@H](NC(=O)[C@@H](Cc2ccccc2)NC(=O)CCCC(C)C)[C@@H](C)O)C(C)C)C(C)C)[C@H](C)CC)[C@H](C)OC(=O)[C@H](C(C)C)NC1=O,TGI,[1],1.73 µM
same,GI50,[1]; read-out: GI50,2.24 µM
same,CC50,[1],0.68 µM
same,GI50,LoVo,2.62 µM
same,TGI,LoVo,2.71 µM
same,CC50,LoVo,2.8 µM
same,TGI,SK-MEL-28,2.92 µM
same,GI50,SK-MEL-28,2.64 µM
same,CC50,SK-MEL-28,1.4 µM
same,TGI,DU-145,3.68 µM
same,GI50,DU-145,3.9 µM
same,CC50,DU-145,1.6 µM
same,CC50,HT-29,5.59 µM
same,GI50,K562,3.4 µM
same,TGI,K562,4.68 µM
same,CC50,K562,2.36 µM
same,TGI,SK-BR-3,2.19 µM
same,GI50,SK-BR-3,2.34 µM
same,CC50,SK-BR-3,1.67 µM
same,GI50,HeLa,2.21 µM
same,TGI,HeLa,2.69 µM
same,CC50,HeLa,1.01 µM
same,GI50,[2],0.179 µM
same,LC50 (concentration giving 50% net cell kill),[2],1.28 µM
same,TGI,[2],1.7 µM
same,GI50,LNCaP,2.28 µM
same,TGI,LNCaP,3.13 µM
same,CC50,LNCaP,1.49 µM
same,GI50,PANC-1,5.44 µM
same,TGI,PANC-1,4.76 µM
same,CC50,PANC-1,2.45 µM
same,LC50,A549,1.84 µM
same,TGI,A549,2.75 µM
same,GI50,A549,2.65 µM
same,GI50,[3],0.862 µM
same,GI50,[3]; read-out: GI50,2.01 µM
same,CC50,[3],0.449 µM
